Data set [1] deals with Trypanosoma brucei. The data set can be described thus: Antitrypanosomal activity against blood stream form of Trypanosoma brucei 221a variant assessed as parasite growth inhibition measured after 48 hrs by resazurin dye based fluorescence analysis. The class given is functional, organism-based. In short, it runs like this:
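Bloodstream-form T. b. brucei 221a (MiTat1.2a) in modified Iscove's medium at 37 °C, started at 2.5×10^4 mL^-1 with a concentration range. After 48 h, resazurin was added for a further 16 h. Fluorescence read at ex 545/em 590 nm. EC50 and EC90 taken from three independent replicates.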

Data set [2] in a line: Cytotoxicity against rat L6 cells assessed as cell growth inhibition incubated for 6 days by resazurin dye based assay. The class given is toxicity. In short, it runs like this:
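Rat L6 myoblasts seeded at 1×10⁴ mL⁻¹ in RPMI-1640 with a range of compound concentrations, 6 days at 37 °C; resazurin added, 6 h further, fluorescence ex 545/em 590 nm.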

Data set [3] in a line: Selectivity index, ratio of EC50 for cytotoxicity against rat L6 cells to EC50 for antitrypanosomal activity against bloodstream form of Trypanosoma brucei brucei 221a variant. The class given is toxicity, cell-based. As to conditions: read-out: Ratio EC50. In short, it runs like this: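 L6 rat myoblasts seeded at 1×10^4 mL^-1 in RPMI-1640 with a compound concentration range for 6 days at 37 °C. Resazurin added for 6 h, then fluorescence read.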

Data set [4] deals with Trypanosoma brucei. Nature of the data set: Antitrypanosomal activity against blood stream form of Trypanosoma brucei 221a variant assessed as parasite growth inhibition at 0.3 nM preincubated for 24 hrs followed by subculturing with fresh medium with compounds and measured after 6 days by resazurin dye based fluorescence analysis. As to conditions: time 7.0 day. The class given is functional, organism-based. In short, it runs like this:
(§1)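 Bloodstream-form T. brucei seeded in flasks at 10^5 mL^-1 with a range of compound concentrations. Every 24 h parasites were sub-cultured back to 10^5 mL^-1 in continued compound presence, through day 10. Growth reported as cumulative parasite number. In a washout arm, parasites were exposed for 3 days, moved to compound-free medium and followed for 12 days.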

In data set [5] the test system is Trypanosoma brucei. Nature of the data set: Antitrypanosomal activity against blood stream form of Trypanosoma brucei 221a variant assessed as parasite growth inhibition at 0.15 to 4.8 nM preincubated for 24 hrs followed by subculturing with fresh medium with compounds and measured after 2 days by resazurin dye based fluorescence analysis. It is filed as functional, organism-based. As to conditions: dose 0.15-4.8 nM, time 3.0 day. In short, it runs like this:
as §1

Data set [6] can be described thus: Apparent permeability across basolateral to apical side in MDCK-MDR1 cells at 10 uM measured for 60 mins by LC-MS/MS analysis. It is filed as ADME, cell-based, Canis lupus familiaris. The note with it: dog, mdck-mdr1, 1 h, 10 µM. In short, it runs like this:
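MDCKII-hMDR1 monolayers on inserts, compound 10 μM (1% DMSO) in duplicate, 60 min at 37 °C, bidirectional, with and without elacridar 2 μM. Amprenavir as P-gp control, Lucifer yellow for monolayer integrity; compound quantified by LC–MS/MS.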

The nature of data set [7]: Metabolic stability in mouse liver microsomes assessed as half life at 1 uM measured upto 60 mins in presence of NADPH by LC-MS/MS analysis. The class given is ADME, Microsome. As to conditions: 1 h.
Data set [8] in a line: Toxicity in BALB/c mouse infected with bioluminescent Trypanosoma brucei brucei GVR35-VSL2 expressing red-shifted luciferase assessed as piloerection in animal at 0.25 to 20 mg/kg, ip administered once daily for 4 days. The class given is organism-based. As to conditions: in vivo, 96 h, dose 0.25-20 mg/kg, time 4 day. In short, it runs like this:
(§2)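 Infected BALB/c mice (bioluminescent T. brucei, 30,000 parasites) dosed i.p. or orally once daily for 4 days starting day 4 post-infection; observed for piloerection, hunching, shaking, lack of activity and body weight change.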

Data set [9] is described as follows: Toxicity in BALB/c mouse infected with bioluminescent Trypanosoma brucei brucei GVR35-VSL2 expressing red-shifted luciferase assessed as lack of activity in animal at 0.25 to 20 mg/kg, ip administered once daily for 4 days. The class given is organism-based. The note with it: in vivo, 96 h, dose 0.25-20 mg/kg, time 4 day. In short, it runs like this: as §2

Data set [10] can be described thus: Toxicity in BALB/c mouse infected with bioluminescent Trypanosoma brucei brucei GVR35-VSL2 expressing red-shifted luciferase assessed as body weight loss at 20 mg/kg, ip administered once daily for 4 days. The class given is organism-based. As to conditions: in vivo, 96 h, time 4 day. In short, it runs like this:
as §2

Data set [11] concerns Trypanosoma brucei brucei. The data set can be described thus: Antitrypanosomal activity against stage-1 bioluminescent Trypanosoma brucei brucei GVR35-VSL2 expressing red-shifted luciferase infected in BALB/c mouse assessed as reduction in parasite growth at 2 mg/kg, ip administered as single dose for 1 day starting from 4 days post infection by luciferase based bioluminescence assay. The class given is functional, organism-based. In short, it runs like this: (§3)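 BALB/c mice infected with 30,000 bioluminescent bloodstream-form T. brucei; dosing i.p. or oral from 4 days post-infection, single or once daily for 4 days. Monitored by in vivo imaging after i.p. d-luciferin 150 mg kg⁻¹ under isoflurane, with total body flux from dorsal plus ventral images. Cure required negativity by both in vivo and ex vivo imaging.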

The subject of a further data set is Plasmodium falciparum. The data set can be described thus: Antiplasmodial activity against Plasmodium falciparum 3D7 infected in human erythrocytes assessed as inhibition of asexual parasite development measured after 96 hrs by fluorescence based assay. The class given is functional, organism-based. As to conditions: 3D7, Erythrocyte. In short, it runs like this:
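3D7 asexual parasites in human erythrocytes (RPMI 1640, 0.5% Albumax II, 50 μM hypoxanthine, 2 mM L-glutamine, 5% CO2), 2% parasitemia/1% hematocrit; compound in DMSO dilutions, 96 h at 37 °C. Freeze-thaw, SYBR green lysis buffer, 1 h, fluorescence ex 485/em 535 nm. Normalized to DMSO and 1 μM dihydroartemisinin; EC50 from triplicate independent dose-response curves.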

The test system of data set [12] is Trypanosoma brucei. Nature of the data set: Resistance development in blood stream form of Trypanosoma brucei assessed as fold increase in resistance at 10 ug/ml preincubated for 6 hrs with bafilomycin Al followed by compound addition and measured after 48 hrs by resazurin dye-based analysis. It is filed as functional. As to conditions: dose 10 µg/ml. In short, it runs like this:
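Bloodstream-form T. brucei pre-incubated 6 h in 4 or 8 nM bafilomycin A1, then given compound and kept in BafA1. The run then followed the 48 h microtiter resazurin assay: start at 2.5×10^4 mL^-1, 37 °C, 16 h resazurin, fluorescence ex 545/em 590 nm. Done in triplicate.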

Data set [13] in a line: Drug localization in lysosomes of Trypanosoma brucei bloodstream form at 10 ug/ml measured after 6 hrs in presence of bafilomycin Al by TbCatL antibody based immunofluorescence microscopy. The class given is ADME, subcellular, Lysosome. As to conditions: dose 10 µg/ml. In short, it runs like this:
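Parasites exposed to compound 10 μg mL⁻¹ for 6 h, with or without BafA1 8 nM; fixed 4% PFA, permeabilized 0.1% Triton X-100, blocked 1% BSA, rabbit anti-TbCatL 1:200 overnight at 4 °C, then Alexa 488 anti-rabbit 2 μg mL⁻¹ 1 h at 37 °C; fluorescence microscopy.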

A short description of data set [14]: Toxicity in BALB/c mouse infected with bioluminescent Trypanosoma brucei brucei GVR35-VSL2 expressing red-shifted luciferase assessed as piloerection in animal at 20 mg/kg, po administered once daily for 4 days. As to conditions: in vivo, 96 h, time 4 day. The class given is organism-based. In short, it runs like this: as §2
Data set [15] is described as follows: Toxicity in BALB/c mouse infected with bioluminescent Trypanosoma brucei brucei GVR35-VSL2 expressing red-shifted luciferase assessed as hunching in animal at 20 mg/kg, po administered once daily for 4 days. It is filed as organism-based. As to conditions: in vivo, 96 h, time 4 day. In short, it runs like this: as §2
Data set [16] in a line: Toxicity in BALB/c mouse infected with bioluminescent Trypanosoma brucei brucei GVR35-VSL2 expressing red-shifted luciferase assessed as lack of activity in animal at 20 mg/kg, po administered once daily for 4 days. It is filed as organism-based. The note with it: in vivo, 96 h, time 4 day. In short, it runs like this:
as §2

Data set [17] has as its system Trypanosoma brucei brucei. The data set can be described thus: Antitrypanosomal activity against stage-1 bioluminescent Trypanosoma brucei brucei GVR35-VSL2 expressing red-shifted luciferase infected in BALB/c mouse assessed as reduction in parasite growth by measuring curation rate at 20 mg/kg, po administered once daily for 4 days starting from 4 days post infection by luciferase based bioluminescence assay relative to control. As to conditions: time 4 day. Also noted: scale not given: the % may be the effect or the level left. It is filed as functional. In short, it runs like this: as §3

Activity calls are given as the source filed them. The rule behind the calls is not given here. A value given as a limit tells only on which side of the number the result lay.

On to `CS(=O)(=O)O.CS(=O)(=O)O.N=C(N)c1ccc2nc(C3CCC(c4nc5ccc(C(=N)N)cc5s4)CC3)sc2c1` (centres undefined), for which the EC50 with Trypanosoma brucei [1] (48 h) was found to be 1 nM; in the data set with Plasmodium falciparum it was 25.3 nM. Besides, the EC90 in the data set with Trypanosoma brucei [1] (time 48 hrs) is 1 nM. For the same molecule, in data set [2], the 50% effective concentration (EC50) at 6 days worked out at 13400 nM. Besides, the selectivity ratio in data set [3] was found to be 26300. Further, the outcome in the data set on Trypanosoma brucei [4] and in the data set on Trypanosoma brucei [5] was Active. Besides, in data set [6], the Papp is 0.4 10^-6 cm/s. Moreover, the t1/2 in [7] was above 1 h. Moreover, the Activity entry in data set [8] is “Non-Toxic”; in [9], “Non-Toxic”; in data set [10] it was below 10%; in data set [14], “Non-Toxic”; in data set [15], “Non-Toxic”; in [16] it was “Non-Toxic”. Further, the Activity in [17] turned out to be 20%. In addition, the outcome in data set [11] was inactive. For the same molecule, the “fold change (FC)” value in the data set with Trypanosoma brucei [12] came to 5. For the same molecule, the Drug uptake result in data set [13] was “Not Active”.

Values taken from ChEMBL document CHEMBL5365494, “Bis-6-amidino-benzothiazole Derivative that Cures Experimental Stage 1 African Trypanosomiasis with a Single Dose” (J Med Chem, 2023).
